Published values pooled from the literature.
Each line is one published result; the experiments were not run side by side.
Target: Inhibitor of nuclear factor kappa-B kinase subunit beta (IKBKB, Homo sapiens, UniProt O14920)
Sequence (O14920 1-756, as in one of the studies): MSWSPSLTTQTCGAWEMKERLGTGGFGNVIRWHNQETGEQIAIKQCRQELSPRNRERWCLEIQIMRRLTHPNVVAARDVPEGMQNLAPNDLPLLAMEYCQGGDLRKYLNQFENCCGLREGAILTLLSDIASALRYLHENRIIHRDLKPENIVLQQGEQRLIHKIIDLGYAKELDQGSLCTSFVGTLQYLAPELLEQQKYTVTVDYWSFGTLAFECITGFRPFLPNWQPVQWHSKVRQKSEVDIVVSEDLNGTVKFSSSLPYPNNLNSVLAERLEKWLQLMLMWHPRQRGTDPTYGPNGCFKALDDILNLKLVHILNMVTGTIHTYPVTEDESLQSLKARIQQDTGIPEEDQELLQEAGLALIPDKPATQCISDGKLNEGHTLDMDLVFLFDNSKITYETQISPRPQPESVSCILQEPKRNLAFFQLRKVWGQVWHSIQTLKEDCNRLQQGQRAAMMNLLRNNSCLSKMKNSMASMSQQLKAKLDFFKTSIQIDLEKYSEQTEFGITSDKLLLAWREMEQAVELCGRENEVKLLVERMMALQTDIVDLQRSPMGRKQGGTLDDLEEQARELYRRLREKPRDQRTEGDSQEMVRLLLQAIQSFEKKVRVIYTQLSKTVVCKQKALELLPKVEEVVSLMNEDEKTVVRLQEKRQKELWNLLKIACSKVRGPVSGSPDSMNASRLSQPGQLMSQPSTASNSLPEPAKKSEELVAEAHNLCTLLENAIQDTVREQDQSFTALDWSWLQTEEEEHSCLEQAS

CN1CCN(C(=O)c2ccc(NC(=O)Nc3ccc(N(C)c4ccnc(Nc5ccc(CS(C)(=O)=O)cc5)n4)cc3)cc2)CC1
remaining binding (binding, competition with immobilised ligand; 1 µM): 70%

C=CC(=O)N1CCC[C@@H](n2nc(-c3ccc(Oc4ccccc4)cc3)c3c(N)ncnc32)C1
inhibition (enzyme activity, inhibitor; 1 µM): 30%

N#Cc1ccc(NC(=O)Nc2ccccc2)cc1
remaining binding (cell-free assay, competition with immobilised ligand; 25 µM): 100%

CO[C@@H]1[C@H](N(C)C(=O)c2ccccc2)C[C@H]2O[C@]1(C)n1c3ccccc3c3c4c(c5c6ccccc6n2c5c31)C(=O)NC4
inhibition (enzyme activity, inhibitor; 1 µM): 13%

C#Cc1cnc(Nc2ccnc(CO)c2)nc1Nc1ccccc1S(C)(=O)=NC#N (centres unmarked)
remaining signal (cell-free assay; 1 µM): 97%

COc1ccc2oc(-c3ccc4nc(N)oc4c3)c/c(=N\c3ccccc3NC(=O)CCN)c2c1
remaining binding (binding; 1 µM): 102%

CCCCC(=O)Nc1ccc(-c2ccc3ncn(CCC)c(=O)c3c2)cn1
remaining binding (binding, competition with immobilised ligand; 0.5 µM): 100%

Cc1ccc(NC(=O)c2ccnc(C(F)(F)F)c2)cc1-c1cc(OCCO)nc(N2CCOCC2)c1
remaining binding (binding, competition with immobilised ligand; 1 µM): 97%
